Like-named read-outs stand apart in the source and are kept apart here.
Experiments:
[1] = tested on: RUMH cells (renal cell carcinoma, c-MET-overexpressing); assay: cytotoxicity assay; assay type: cell-based, human; conditions: for IC50: read-out: IC50 cytotoxicity; for cytotoxic activity under hypoxia vs normoxia: 72 h, 1 % O2 vs 21 % O2
Summary of the method: (§1)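 MTT (EZ4U) viability in H1993 or in-house-established RUMH cells in RPMI 1640 with 10% FCS. Cells were seeded at 3-6x10³/well and recovered 24 h, then given increasing concentrations of test compound (final DMSO <1%). Exposure was 24 h or 72 h at 21% O₂ (normoxia) or 1% O₂ (hypoxia). IC50 came from full dose-response curves; one representative experiment in triplicate, mean ± SD.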

[2] = tested on: H2228 cells (non-small cell lung cancer, ALK-dependent); assay: cytotoxicity assay; assay type: cell-based, human; conditions: for cytotoxic activity under hypoxia vs normoxia: H2228, 72 h, 1 % O2 vs 21 % O2; for IC50: read-out: IC50 cytotoxicity
[3] = tested on: H1993 cells (non-small cell lung cancer, c-MET-dependent); assay: cytotoxicity assay; assay type: cell-based, human; conditions: for cytotoxic activity under hypoxia vs normoxia: H1993, 72 h, 1 % O2 vs 21 % O2; for IC50: read-out: IC50 cytotoxicity
Summary of the method: as §1

[4] = tested on: H1993 tumor cell proliferation (Ki-67); assay: H1993 xenograft, immunohistochemistry of Ki-67 and tumor histology; assay type: in vivo, SCID mice; conditions: 24 h
solubility in PBS = assay type: physicochemical
[5] = stability assay in buffer, medium and serum; assay type: in vitro ADME; conditions: pure serum (FCS), 37 °C, up to 72 h
[6] = tested on: HACAT (keratinocytes from human skin); assay: cytotoxicity in non-malignant cells; assay type: cell-based; conditions: normoxic, 72 h
Summary of the method: (§2)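 Non-malignant HACAT keratinocytes or HLF lung fibroblasts in RPMI 1640 with 10% FCS, under normoxia (37 °C, 21% O₂, 5% CO₂). Cells were seeded at 3-6x10³/well and recovered 24 h. They were then exposed for 72 h to increasing concentrations of test compound diluted from DMSO stock (final DMSO <1%). Viability was read by MTT (EZ4U), with IC50 fitted from full dose-response curves.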

stability down to pH 1 = assay type: physicochemical; conditions: down to pH 1, 24 h, 37 °C; data not shown
c-MET = conditions: cell-free kinase assay
[7] = tested on: HLF (fibroblasts from human lung); assay: cytotoxicity in non-malignant cells; assay type: cell-based; conditions: normoxic, 72 h
Summary of the method: as §2

[8] = molecular target: c-MET phosphorylation in H1993 tumor tissue (Homo sapiens, UniProt P08581); assay: H1993 xenograft, immunohistochemistry of p-c-MET; assay type: in vivo; conditions: 24 h, H1993 s.c. in SCID mice
Sequence of c-MET phosphorylation in H1993 tumor tissue (P08581 25-1390): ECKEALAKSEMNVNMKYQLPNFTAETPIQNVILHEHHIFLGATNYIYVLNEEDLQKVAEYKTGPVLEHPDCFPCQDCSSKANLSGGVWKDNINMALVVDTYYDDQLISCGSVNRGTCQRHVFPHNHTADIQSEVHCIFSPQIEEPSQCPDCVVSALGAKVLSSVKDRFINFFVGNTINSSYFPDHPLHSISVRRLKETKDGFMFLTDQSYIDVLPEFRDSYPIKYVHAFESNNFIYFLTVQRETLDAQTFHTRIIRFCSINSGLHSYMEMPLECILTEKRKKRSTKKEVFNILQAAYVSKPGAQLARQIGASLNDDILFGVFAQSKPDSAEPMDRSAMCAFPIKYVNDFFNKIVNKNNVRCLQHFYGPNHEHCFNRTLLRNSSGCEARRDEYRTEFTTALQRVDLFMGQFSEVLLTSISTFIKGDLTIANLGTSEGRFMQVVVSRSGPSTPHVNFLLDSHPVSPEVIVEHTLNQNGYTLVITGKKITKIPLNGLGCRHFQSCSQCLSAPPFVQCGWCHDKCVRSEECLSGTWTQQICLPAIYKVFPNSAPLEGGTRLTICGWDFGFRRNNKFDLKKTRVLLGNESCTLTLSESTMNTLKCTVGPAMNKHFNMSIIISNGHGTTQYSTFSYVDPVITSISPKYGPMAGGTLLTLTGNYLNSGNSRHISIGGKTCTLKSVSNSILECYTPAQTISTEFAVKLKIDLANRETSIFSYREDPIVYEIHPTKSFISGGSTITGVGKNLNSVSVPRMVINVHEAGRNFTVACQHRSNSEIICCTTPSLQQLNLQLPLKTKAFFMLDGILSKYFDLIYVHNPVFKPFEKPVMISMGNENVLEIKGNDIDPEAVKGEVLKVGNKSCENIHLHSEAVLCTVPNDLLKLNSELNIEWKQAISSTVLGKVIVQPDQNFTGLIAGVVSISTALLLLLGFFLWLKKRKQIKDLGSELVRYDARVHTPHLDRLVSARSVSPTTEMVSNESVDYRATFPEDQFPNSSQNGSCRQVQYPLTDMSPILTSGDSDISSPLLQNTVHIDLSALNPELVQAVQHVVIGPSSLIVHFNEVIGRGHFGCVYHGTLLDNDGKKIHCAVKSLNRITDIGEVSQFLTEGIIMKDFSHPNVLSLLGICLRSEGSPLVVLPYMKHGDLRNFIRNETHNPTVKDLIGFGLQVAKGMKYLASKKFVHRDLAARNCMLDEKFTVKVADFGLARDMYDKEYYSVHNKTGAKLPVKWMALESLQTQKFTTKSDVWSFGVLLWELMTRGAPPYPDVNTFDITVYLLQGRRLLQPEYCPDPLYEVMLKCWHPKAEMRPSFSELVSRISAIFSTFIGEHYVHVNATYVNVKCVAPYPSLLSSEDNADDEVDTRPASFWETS

ALK = conditions: cell-free kinase assay
[9] = molecular target: nitroreductase enzyme (E. coli) (Escherichia coli, UniProt P38489); conditions: nitroreductase + NADH, pH 7.4, 37 °C, HPLC; for conversion of prodrug by nitroreductase: after 10 min
Sequence of nitroreductase enzyme (E. coli) (P38489 whole entry): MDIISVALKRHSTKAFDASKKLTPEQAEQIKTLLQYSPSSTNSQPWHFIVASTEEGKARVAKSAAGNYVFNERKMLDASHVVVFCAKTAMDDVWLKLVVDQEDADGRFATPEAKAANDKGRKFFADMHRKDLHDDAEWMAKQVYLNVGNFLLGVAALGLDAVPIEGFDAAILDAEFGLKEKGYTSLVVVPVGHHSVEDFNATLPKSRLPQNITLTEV

c-MET phosphorylation = c-MET phosphorylation (Homo sapiens, UniProt P08581); assay: Western blot of c-MET phosphorylation in H1993 cells; assay type: cell-based; conditions: H1993, 24 h
Sequence of c-MET phosphorylation (P08581 25-1390): as the sequence (P08581 25-1390) above

ERK 1/2 phosphorylation = assay: Western blot of ERK 1/2 phosphorylation in H1993 cells; assay type: cell-based, human; conditions: H1993, 24 h
Summary of the method: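 H1993 cells in RPMI 1640 with 10% FCS were plated at 8x10⁵ cells/dish and allowed 24 h recovery. They were exposed for 24 h to DMSO-diluted test compound (final DMSO <1%) at 21% or 1% O₂. Lysates were run on SDS-PAGE/PVDF and probed for p-ERK 1/2 (Thr202/Tyr204), ERK 1/2 and β-actin (all 1:1000), with HRP secondaries at 1:10000. Read-out: p-ERK/ERK ratio after β-actin normalisation.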

[10] = RUMH, 24 h treatment, MTT, 1 % O2 or 21 % O2
[11] = H2228, 24 h treatment, MTT, 1 % O2 or 21 % O2
[12] = H1993, 24 h treatment, MTT, 1 % O2 or 21 % O2

Cn1c(COP(=O)(NCCBr)NCCBr)cnc1[N+](=O)[O-] [TH-302, reference compound]
IC50 ([1]; Homo sapiens, 24 h): > 25 µM | cytotoxic activity under hypoxia vs normoxia ([1]; RUMH): significant anticancer activity under low oxygen levels | cytotoxic activity under hypoxia vs normoxia [2]: significant anticancer activity under low oxygen levels | IC50 ([2]; Homo sapiens, NCI-H2228, 24 h): > 25 µM | cytotoxic activity under hypoxia vs normoxia [3]: significant anticancer activity under low oxygen levels | IC50 ([3]; Homo sapiens, NCI-H1993, 24 h): > 25 µM

C[C@@H](Oc1cc(-c2cnn(C3CCNCC3)c2)cnc1N)c1c(Cl)ccc(F)c1Cl [crizotinib, reference compound]
IC50 ([1]; Homo sapiens, 24 h): ~20 µM | Ki-67 expression in tumor tissue ([4]; 50 mg/kg p.o., H1993 s.c. in SCID mice): slight impact | IC50 ([3]; Homo sapiens, NCI-H1993, 24 h): ~20 µM | solubility (solubility in PBS; phosphate-buffered saline): < 0.5 mg/mL

C[C@@H](Oc1cc(-c2cnn(C3CCNCC3)c2)cnc1NC(=O)OCc1cnc([N+](=O)[O-])n1C)c1c(Cl)ccc(F)c1Cl [prodrug A, (1-methyl-2-nitro-1H-imidazol-5-yl)methyl (R)-(3-(1-(2,6-dichloro-3-fluorophenyl)ethoxy)-5-(1-(piperidin-4-yl)-1H-pyrazol-4-yl)pyridin-2-yl)carbamate*1.5TFA]
cytotoxic activity under hypoxia vs normoxia ([1]; RUMH): promising hypoxia-mediated activity | IC50 [1, 10]: > 25 µM | stability in pure serum [5]: no significant degradation | cell proliferation (Ki-67) in tumor tissue ([4]; 38.5 mg/kg i.v., single dose, H1993 s.c. in SCID mice): inhibition of cell proliferation | tumor histology (tumor:stroma ratio) ([4]; 38.5 mg/kg i.v., single dose, data not shown): reduction of the tumor:stroma ratio | Ki-67 expression in tumor tissue ([4]; 89.2 mg/kg p.o., H1993 s.c. in SCID mice): did not significantly change | activity against non-malignant cells in comparison to free crizotinib [6]: distinctly reduced activity | cytotoxic activity under hypoxia vs normoxia [2]: similarly active | IC50 [2, 11]: > 25 µM | cytotoxic activity under hypoxia vs normoxia [3]: promising hypoxia-mediated activity | IC50 [3, 12]: > 25 µM | stability at low pH (stability down to pH 1): confirmed the stability | lower inhibitory potential compared to crizotinib (IC50 ratio) (c-MET): 33 fold | activity against non-malignant cells in comparison to free crizotinib [7]: distinctly reduced activity | solubility (solubility in PBS; phosphate-buffered saline (PBS), room temperature): > 20 mg/mL | c-MET phosphorylation in tumor tissue ([8]; 38.5 mg/kg i.v., single dose): significant inhibition | level of p-c-MET in tumor tissue ([8]; 89.2 mg/kg p.o.): did not significantly change | lower inhibitory potential compared to crizotinib (IC50 ratio) (ALK): 42 fold | release of crizotinib as main product [9]: about 80% | conversion of prodrug by nitroreductase [9]: complete conversion | inhibition of c-MET phosphorylation (c-MET phosphorylation; hypoxia (1 % O2), 5 μM): 40% | inhibition of c-MET phosphorylation (c-MET phosphorylation; hypoxia (1 % O2), 10 μM): 70% | inhibition of c-MET phosphorylation (c-MET phosphorylation; normoxia (21 % O2), up to 10 μM): < 10% | inhibition of ERK 1/2 phosphorylation signal (ERK 1/2 phosphorylation; hypoxia (1 % O2), 5 μM): ~ 60% | inhibition of ERK 1/2 phosphorylation signal (ERK 1/2 phosphorylation; hypoxia (1 % O2), 10 μM): ~ 80% | inhibition of ERK 1/2 phosphorylation signal (ERK 1/2 phosphorylation; normoxia (21 % O2), 5 μM): < 10%

C[C@@H](Oc1cc(-c2cnn(C3CCNCC3)c2)cnc1NCc1cnc([N+](=O)[O-])n1C)c1c(Cl)ccc(F)c1Cl [prodrug B, (R)-3-(1-(2,6-dichloro-3-fluorophenyl)ethoxy)-N-((1-methyl-2-nitro-1H-imidazol-5-yl)methyl)-5-(1-(piperidin-4-yl)-1H-pyrazol-4-yl)pyridin-2-amine *2TFA]
IC50 cytotoxicity [1, 10]: distinct anticancer activity in a range similar to crizotinib | IC50 cytotoxicity [2, 11]: distinct anticancer activity in a range similar to crizotinib | IC50 cytotoxicity [3, 12]: distinct anticancer activity in a range similar to crizotinib | lower inhibitory potential compared to crizotinib (IC50 ratio) (c-MET): 64 fold | lower inhibitory potential compared to crizotinib (IC50 ratio) (ALK): > 143 fold | release of crizotinib as main product [9]: no formation of crizotinib | conversion of prodrug by nitroreductase [9]: could not be activated

— publication PMC7611434 (Bioorganic chemistry, 2020)
